According to ChEMBL document CHEMBL1649119, “Daptomycin pharmacokinetics in adult oncology patients with neutropenic fever” (Antimicrob Agents Chemother, 2009):
In brackets after ≈: the same amount, converted by molar mass.

Tests used:
Homo sapiens [1] = assay: Volume of distribution at steady state in healthy human at 4 mg/kg, iv administered as single dose 30 mins infusion; type: ADME, organism-based; design: dose 4 mg/kg, route intravenous; conditions: in vivo, 0.5 h
[2] = Mean residence time in cancer patient with neutropenic fever at 6 mg/kg, iv administered as 30 mins infusion every 24 hrs; type: ADME, organism-based; design: dose 6 mg/kg, route intravenous; conditions: human, in vivo
Method in brief: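 Patients with neutropenic fever; 6 mg/kg by total body weight, 30-min IV infusion every 24 h; serial plasma sampling predose to 24 h after infusion start. Total plasma drug by validated HPLC; mean residence time from noncompartmental analysis of concentration-time data.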

Staphylococcus = assay: Antimicrobial activity against Staphylococcus; type: functional
[3] = Plasma concentration in old healthy human at 4 mg/kg, iv administered as single dose 30 mins infusion measured after 24 hrs; type: ADME, organism-based; design: dose 4 mg/kg, route intravenous
[4] = Plasma concentration in young healthy human at 4 mg/kg, iv administered as single dose 30 mins infusion measured after 24 hrs; type: ADME, organism-based; design: dose 4 mg/kg, route intravenous
[5] = Clearance in healthy human subjects at 6 mg/kg, iv administered as 30 mins infusion every 24 hrs measured on day 1; type: ADME, organism-based; design: dose 6 mg/kg, route intravenous; conditions: in vivo
[6] = Clearance in healthy human subjects at 12 mg/kg, iv administered as 30 mins infusion every 24 hrs measured on day 14; type: ADME, organism-based; design: dose 12 mg/kg, route intravenous; conditions: in vivo
[7] = Unbound fraction in healthy human plasma at 6 mg/kg, iv administered as 30 mins infusion every 24 hrs measured on day 1; type: ADME, organism-based; design: dose 6 mg/kg, route intravenous
[8] = Renal clearance in nonobese human at 4 mg/kg, iv administered as single dose 30 mins infusion; type: ADME, organism-based, Kidney; design: dose 4 mg/kg, route intravenous; conditions: in vivo, read-out: CL_renal (converted)
[9] = Clearance in healthy human at 4 mg/kg, iv administered as 30 mins infusion every 24 hrs measured on day 7; type: ADME, organism-based; design: dose 4 mg/kg, route intravenous; conditions: in vivo
[10] = Renal clearance in old healthy human at 4 mg/kg, iv administered as single dose 30 mins infusion; type: ADME, organism-based, Kidney; design: dose 4 mg/kg, route intravenous; conditions: in vivo, read-out: CL_renal (converted)
[11] = AUC (0 to infinity) in healthy human subjects at 8 mg/kg, iv administered as 30 mins infusion every 24 hrs measured on day 1; type: ADME, organism-based; design: time infinity, dose 8 mg/kg, route intravenous; conditions: plasma
[12] = Half life in healthy human subjects at 12 mg/kg, iv administered as 30 mins infusion every 24 hrs measured on day 4; type: ADME, organism-based; design: dose 12 mg/kg, route intravenous; conditions: in vivo
[13] = Volume of distribution at steady state in nonobese human subjects at 4 mg/kg, iv administered as single dose 30 mins infusion; type: ADME, organism-based; design: dose 4 mg/kg, route intravenous; conditions: in vivo, read-out: Vdss
[14] = Unbound fraction in healthy human plasma at 4 mg/kg, iv administered as 30 mins infusion every 24 hrs measured on day 1; type: ADME, organism-based; design: dose 4 mg/kg, route intravenous
[15] = Volume of distribution at steady state in young healthy human at 4 mg/kg, iv administered as single dose 30 mins infusion; type: ADME, organism-based; design: dose 4 mg/kg, route intravenous; conditions: in vivo, read-out: Vdss
Homo sapiens [16] = assay: Apparent volume of distribution in healthy human at 4 mg/kg, iv administered as single dose 30 mins infusion; type: ADME, organism-based; design: dose 4 mg/kg, route intravenous; conditions: in vivo, 0.5 h
[17] = Apparent volume of distribution during terminal phase in healthy human subjects at 6 mg/kg, iv administered as 30 mins infusion every 24 hrs measured on day 4; type: ADME, organism-based; design: dose 6 mg/kg, route intravenous; conditions: in vivo
[18] = Drug excretion in healthy human urine assessed as unchanged drug at 4 mg/kg, iv administered as single dose 30 mins infusion; type: ADME, organism-based; design: dose 4 mg/kg, route intravenous; conditions: read-out: Drug uptake
[19] = AUC ( 0 to infinity) in cancer patient with neutropenic fever at 6 mg/kg, iv administered as 30 mins infusion every 24 hrs; type: ADME, organism-based; design: time infinity, dose 6 mg/kg, route intravenous; conditions: human, plasma
Method in brief: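 Adult oncology patients with neutropenic fever (n = 29) received 6 mg/kg by total body weight as a 30-min IV infusion. Plasma was sampled predose, at end of infusion, and at 0.5, 1, 2, 4, 8, 12 and 24 h. Total drug was measured by validated HPLC (linear 1–100 μg/ml). Noncompartmental analysis: AUC0-24 by linear trapezoidal rule, plus last concentration/λz. Mean ± SD.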

Homo sapiens [20] = assay: Volume of distribution in central compartment in healthy human at 4 mg/kg, iv administered as single dose 30 mins infusion; type: ADME, organism-based; design: dose 4 mg/kg, route intravenous; conditions: in vivo, 0.5 h
[21] = Clearance in healthy human at 6 mg/kg, iv administered as 30 mins infusion every 24 hrs measured on day 1; type: ADME, organism-based; design: dose 6 mg/kg, route intravenous; conditions: in vivo
Homo sapiens [22] = assay: AUC (0 to infinity) in healthy human subjects at 6 mg/kg, iv administered as 30 mins infusion every 24 hrs measured on day 1; type: ADME, organism-based, Plasma; design: time infinity, dose 6 mg/kg, route intravenous; conditions: in vivo
Homo sapiens [23] = assay: Unbound clearance in healthy human at 8 mg/kg, iv administered as 30 mins infusion every 24 hrs measured on day 7; type: ADME, organism-based; design: dose 8 mg/kg, route intravenous; conditions: in vivo
[24] = Clearance in morbidly obese adult human at 4 mg/kg, iv administered as single dose 30 mins infusion; type: ADME, organism-based; design: dose 4 mg/kg, route intravenous; conditions: in vivo
[25] = Clearance in healthy human subjects at 8 mg/kg, iv administered as 30 mins infusion every 24 hrs measured on day 4; type: ADME, organism-based; design: dose 8 mg/kg, route intravenous; conditions: in vivo
[26] = Drug excretion in nonobese adult human urine assessed as unchanged drug at 4 mg/kg, iv administered as single dose 30 mins infusion; type: ADME, organism-based; design: dose 4 mg/kg, route intravenous; conditions: read-out: Drug uptake
[27] = Half life in healthy human subjects at 12 mg/kg, iv administered as 30 mins infusion every 24 hrs measured on day 1; type: ADME, organism-based; design: dose 12 mg/kg, route intravenous; conditions: in vivo
[28] = Drug excretion in moderately obese adult human urine assessed as unchanged drug at 4 mg/kg, iv administered as single dose 30 mins infusion; type: ADME, organism-based; design: dose 4 mg/kg, route intravenous; conditions: read-out: Drug uptake
[29] = Apparent volume of distribution in old healthy human at 4 mg/kg, iv administered as single dose 30 mins infusion; type: ADME, organism-based; design: dose 4 mg/kg, route intravenous; conditions: in vivo
[30] = Clearance in healthy human subjects at 12 mg/kg, iv administered as 30 mins infusion every 24 hrs measured on day 1; type: ADME, organism-based; design: dose 12 mg/kg, route intravenous; conditions: in vivo
[31] = Volume of distribution at steady state in cancer patient with neutropenic fever at 6 mg/kg, iv administered as 30 mins infusion every 24 hrs; type: ADME, organism-based; design: dose 6 mg/kg, route intravenous; conditions: human, in vivo, read-out: Vdss
Enterococcus = assay: Antimicrobial activity against Enterococcus; type: functional
[32] = Half life in healthy human subjects at 6 mg/kg, iv administered as 30 mins infusion every 24 hrs measured on day 4; type: ADME, organism-based; design: dose 6 mg/kg, route intravenous; conditions: in vivo
[33] = Half life in healthy human subjects at 10 mg/kg, iv administered as 30 mins infusion every 24 hrs measured on day 4; type: ADME, organism-based; design: dose 10 mg/kg, route intravenous; conditions: in vivo
[34] = AUC (0 to infinity) in healthy human subjects at 8 mg/kg, iv administered as 30 mins infusion every 24 hrs measured on day 4; type: ADME, organism-based; design: dose 8 mg/kg, route intravenous, time infinity; conditions: plasma
[35] = Unbound fraction in healthy human plasma at 4 mg/kg, iv administered as 30 mins infusion every 24 hrs measured on day 7; type: ADME, organism-based; design: dose 4 mg/kg, route intravenous
[36] = Clearance in moderately obese adult human at 4 mg/kg, iv administered as single dose 30 mins infusion; type: ADME, organism-based; design: dose 4 mg/kg, route intravenous; conditions: in vivo
[37] = Volume of distribution at steady state in old healthy human at 4 mg/kg, iv administered as single dose 30 mins infusion; type: ADME, organism-based; design: dose 4 mg/kg, route intravenous; conditions: in vivo, read-out: Vdss
[38] = Clearance in healthy human at 4 mg/kg, iv administered as 30 mins infusion every 24 hrs measured on day 1; type: ADME, organism-based; design: dose 4 mg/kg, route intravenous; conditions: in vivo
[39] = Unbound fraction in healthy human plasma at 8 mg/kg, iv administered as 30 mins infusion every 24 hrs measured on day 14; type: ADME, organism-based; design: dose 8 mg/kg, route intravenous
Homo sapiens [40] = assay: Clearance in healthy human at 4 mg/kg, iv administered as single dose 30 mins infusion; type: ADME, organism-based; design: dose 4 mg/kg, route intravenous; conditions: in vivo, 0.5 h
[41] = AUC (0 to infinity) in adult human with hepatic impairment at 6 mg/kg, iv administered as single dose 30 mins infusion; type: ADME, organism-based; design: time infinity, dose 6 mg/kg, route intravenous; conditions: plasma
[42] = Half life in healthy human subjects at 8 mg/kg, iv administered as 30 mins infusion every 24 hrs measured on day 1; type: ADME, organism-based; design: dose 8 mg/kg, route intravenous; conditions: in vivo

For CCCCCCCCCC(=O)N[C@@H](Cc1c[nH]c2ccccc12)C(=O)N[C@H](CC(N)=O)C(=O)N[C@@H](CC(=O)O)C(=O)N[C@@H]1C(=O)NCC(=O)N[C@@H](CCCN)C(=O)N[C@@H](CC(=O)O)C(=O)N[C@H](C)C(=O)N[C@@H](CC(=O)O)C(=O)NCC(=O)N[C@H](CO)C(=O)N[C@@H]([C@H](C)CC(=O)O)C(=O)N[C@@H](CC(=O)c2ccccc2N)C(=O)O[C@@H]1C, the Vdss (Homo sapiens [1]) was 6057 mL, the MRT [2] was 11.9 h and the MIC90 (Staphylococcus) was less than 1 µg/mL. It also gave a concentration at 24 h [3] of 6380 ng/mL, a concentration at 24 h [4] of less than 3300 ng/mL and a clearance [5] of 0.165 mL/min/kg. It also gave a clearance [6] of 0.15 mL/min/kg, a fraction unbound at 1 day [7] of 0.07 and a CL renal at 0.5 h [8] of 0.098 mL/min/kg. For the same compound, the clearance [9] was 0.138 mL/min/kg, the CL renal at 0.5 h [10] was 0.0712 mL/min/kg and the AUC(0-inf) [11] was 773 µg·h/mL. It also gave a half-life [12] of 7.7 h, a Vd [13] of 0.13 L/kg and a fraction unbound at 1 day [14] of 0.08. It also gave a Vd [15] of 0.14 L/kg, a Vd (Homo sapiens [16]) of 6350 mL and a Vd [17] of 0.101 L/kg. The dose excreted at 0.5 h [18] was 59.7%, the AUC(0-inf) [19] was 427 µg·h/mL and the Vd (Homo sapiens [20]) was 3420 mL. For the same compound, the clearance [21] was 0.143 mL/min/kg, the AUC (Homo sapiens [22]) was 729.8 µg·h/mL and the CL (Homo sapiens [23]) was 0.682 mL/min/kg. The clearance [24] was 0.13 mL/min/kg, the clearance [25] was 0.15 mL/min/kg and the dose excreted at 0.5 h [26] was 52.3%. For the same compound, the half-life [27] was 7.8 h, the dose excreted at 0.5 h [28] was 51.8% and the Vd [29] was 0.17 L/kg. It also gave a clearance [30] of 0.167 mL/min/kg, a Vd [31] of 0.18 L/kg and an MIC90 (Enterococcus) of 2 µg/mL (≈ 1.23 µM). It also gave a half-life [32] of 7.9 h, a half-life [33] of 7.9 h and an AUC(0-inf) [34] of 858 µg·h/mL. It also gave a fraction unbound at 7 day [35] of 0.08, a clearance [36] of 0.271 mL/min/kg and a Vd [37] of 0.15 L/kg. For the same compound, the clearance [38] was 0.16 mL/min/kg, the fraction unbound at 14 day [39] was 0.09 and the CL (Homo sapiens [40]) was 9.84 mL/min. The AUC(0-inf) [41] was 867 µg·h/mL and the half-life [42] was 7.3 h.
